# In PubChem BioAssay:
# Values without a mark were called inactive. Inconclusive results are not listed. Active and inactive are the calls of the source.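 Rule for the calls, unless noted: active = viability increase at or above a cutoff of the median across tested compounds plus 3 SD (cut at about 8.5% in these data, passing the limit was not always enough); inconclusive = some gains above the cutoff, reason not given; inactive = the rest.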
# Assays:
# [1] = S. cerevisiae growth inhibition in permissive medium (OD615), pilot counter-assay for S. cerevisiae lifespan shortening project, permissive growth control (AID 705;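 active = growth inhibition above 25% in both replicates, a cutoff set 3 SD above the mean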); conditions: OD615, 24 h, at 10 µM, hits give high values
# Procedure, shortened: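 assay system = Saccharomyces cerevisiae strain carrying genetically modified DeaD replicative-lifespan system | technique = absorbance (optical density) at 615 nm | buffer or medium = permissive raffinose/galactose medium | timing = cells pre-grown 4 h, then 24 h compound exposure, 30 °C humidified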
# [2] = S. cerevisiae growth inhibition in restrictive medium, OD615, pilot screen, restrictive growth control, yeast lifespan reduction project (AID 706;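 active = growth inhibition above a set limit, 3 SD over mean compound inhibition, in both replicates, cut at about 43% in these data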;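 note: modified DeaD lifespan yeast strain shifted to restrictive glucose medium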); conditions: OD615, 48 h, at 10 µM, hits give high values
# Procedure, shortened: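 System: modified S. cerevisiae. Buffer or medium: CSMM-D glucose medium. Incubation: 4 h pre-growth plus 48 h compound exposure, 30 °C. Detection: absorbance (optical density) measured at 615 nm.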
# [3] = doxorubicin toxicity protection in MRP-1 cells – H69AR cells, CellTiter-Glo, duplicate, MRP-1 activator project, pilot screen (AID 807); conditions: H69AR viability with doxorubicin, CellTiter-Glo luminescence; at 10 µM; hits give high values;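 note: compound pretreatment 18-22 h then 72 h combined with doxorubicin; 0% = doxorubicin alone and 100% = vehicle without doxorubicin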
# [4] = viability of HCT116 without oncogenic beta-catenin – human colon tumor cells, pilot screen (AID 823;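 active = cell viability at or below a set limit in both duplicate runs, the limit being the all-compound median minus 4 SD, cut at about 23% in these data, passing the limit was not always enough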;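 note: 0% = wells killed by 20 µM Hyamine and 100% = untreated DMSO cell wells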); conditions: HCT116 beta-catenin knockout viability, CellTiter-Glo, 60 h; at 10 µM; hits give low values
# [5] = viability of PTEN-null HCT116 cells – cell-based, HCT116 clonal line, CellTiter-Glo, pilot screen (AID 824;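 active = viability at or below 27.92% in each of two runs, the all-compound median minus 4 SD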;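 note: 0% = 20 µM Hyamine control and 100% = vehicle cell control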); conditions: HCT116 PTEN-deleted viability, 60 h, at 10 µM, hits give low values
# [6] = RAM pathway blockade in budding yeast – dse1pr::URA3 reporter, 5-FOA selection, pilot screen (AID 869;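 active = inhibition over a set limit, the all-compound mean plus 3 SD, in both replicate runs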;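 note: 0% = DMSO wells with no growth and 100% = 10 µM 1-NA-PP1 with full growth; RAM network block rescues cells from 5-FOA so hits raise OD615 growth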); conditions: S. cerevisiae dse1pr::URA3 5-FOA growth, OD615, 2 d; at 10 µM; hits give high values; strain carries analog-sensitive mutant Cbk1 kinase
# [7] = RAM signaling pathway blockade in yeast – S. cerevisiae, Pdr1DBD-CYC8 efflux-inhibited sensitized strain, primary screen (AID 1298;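 active = RAM network inhibition above 8.4% in each of two replicates, 3 SD over the compound average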;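 note: 0% = DMSO untreated cells without growth and 100% = 10 µM 1-NA-PP1 full growth; higher means more yeast growth rescued from 5-FOA killing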); conditions: S. cerevisiae cbk1-as DSE1-URA3 strain, 5-FOA growth OD615, 2 d; at 50 µM; hits give high values
SMILES,growth inhibition [1],growth inhibition [2],viability increase [3],viability [4],viability [5],inhibition [6],RAM network inhibition [7]
Cc1cc(C)cc(-n2cc3c(=O)n(C)c(=O)n(C)c3c2)c1,-6.43%,-0.345%,-1.71%,102%,103%,0.155%,2.55%
COC(=O)C1CCN(C(c2cc(OC)c(OC)c(OC)c2)c2sc3nc(C)nn3c2O)CC1 (stereo not drawn),-10.8%,-17.2%,-1.81%,102%,93%,2.08%,3.91%
C=CCNC(=O)c1cnc2n(c1=O)CCS2,5.17%,5.46%,2.16%,103%,109%,1.68%,-1.87%
CCC(Cc1ccccc1)NC(=O)CN1C(=O)CSc2ncccc21 (stereo not drawn),-2.26%,-14.6%,-2.81%,85%,75.7%,0.665%,-0.97%
CCCC(=O)N1CCN(c2ccc(C(=O)c3ccc(OC)c(Br)c3)cc2F)CC1,-14.6%,-18.4%,-1.74%,96.8%,93.7%,1.3%,4.76%
CSC1=NCCN1C(=O)Cc1ccc(Cl)cc1,1.21%,-7%,4.4%,108%,96.7%,0.105%,-0.15%
COC(=O)c1ccccc1Nc1cc(C)nc2nc(C)nn12,-5.25%,0.455%,-3.74%,105%,115%,-0.315%,1.72%
N=c1oc2ccccc2cc1-c1nc2ccccc2c(=O)[nH]1,2.5%,1.96%,2.52%,94.3%,96.3%,2%,4.24%
Cc1cc(C)c(S(=O)(=O)Nc2ccc(O)cc2)c(C)c1,-9%,3.16%,-1.56%,91.6%,89.2%,1.2%,2.25%
CCOC(=O)c1sc2nc(NC(=O)C3CC3)sc2c1C,-0.51%,-2.08%,-5.8%,86%,82.2%,4.2%,3.96%
CC1CCCCN1CCNC(=O)c1cc2c(-c3ccccc3F)nn(C)c2s1 (stereo not drawn),-3.09%,0.025%,-6.73%,48%,59.6%,0.095%,5.89%
NC(=O)CSc1oc(-c2ccc(F)cc2)nc1S(=O)(=O)c1ccccc1,-6.54%,-10.7%,-4.42%,92.7%,87.8%,0.73%,1.45%
Cc1cccn2c(=O)c3cc(C#N)c(=NC(=O)c4ccccc4)n(Cc4ccco4)c3nc12,-4.6%,-12.7%,-1.26%,72.7%,62.2%,1.75%,4.04%
CCCCCCC1C(C#N)=C(N)OC2=C1C(=O)CCC2 (stereo not drawn),-12%,-14.4%,-2.64%,101%,92%,3.6%,4.66%
COc1ccc(OC)c(C2CC(=O)c3c([nH]c(C(=O)OC(C)C)c3C)C2)c1 (stereo not drawn),-9.82%,-21.9%,-7.46%,15.2% (active),14.8% (active),1.69%,0.97%
CCOc1ccc(N(CC(=O)N2CCc3ccccc32)S(=O)(=O)c2c(C)noc2C)cc1,-1.81%,10.1%,-5.12%,65.7%,59.2%,3.63%,2.47%
O=S(=O)(NCC(c1cccnc1)N1CCN(c2ccc(F)cc2)CC1)c1ccc(F)cc1 (stereo not drawn),-0.55%,-0.65%,-2.52%,87.4%,84.5%,4.02%,4.9%
CCN(CCCNC(=O)Cn1ncc2c(=O)oc3ccccc3c21)c1cccc(C)c1,1.03%,9.37%,-2.09%,89.9%,87.5%,2.57%,3.72%
O=C(c1ccc(CS(=O)(=O)c2ccccc2)o1)N1CCOCC1,-12.2%,-15.5%,-0.71%,105%,95.8%,1.19%,3.8%
Cc1nnc(NC(=O)CSC2CCCCC2)s1,3.88%,17.7%,-0.77%,105%,97.9%,1.1%,2.15%
CC1=C(C(=O)OC2CCCCCCC2)C(c2cccc(O)c2)NC(=O)N1 (stereo not drawn),-1.81%,0.17%,4.53%,65.2%,65.6%,0.63%,0.89%
Cc1[nH]c2ccccc2c1SCCN,-9.76%,-12.4%,-5.96%,73.9%,62.9%,2.34%,1.7%
CC(=O)Nc1ccc(C(=O)c2ccccc2)cc1,8.43%,6.52%,-1.14%,95.4%,92.5%,0.97%,0.62%
CCOC(=O)C1=C(C)OC(N)=C(C#N)C1c1c(C)nn(-c2ccccc2)c1Cl (stereo not drawn),-11.9%,-20%,-3.98%,102%,98.1%,3.71%,7.39%
